Only some compounds are listed: those with a hit (about 3.8% of all), similar ones and a draw of the others.
FGF22 binding-1 = shifts melting point of recombinant human FGF22; Q9HCT0; recombinant FGF22 thermal shift, SYPRO orange fluorescence; percent of sucrose octasulfate shift, DMSO zero; activity (Tm shift, normalised), % at 9.99 µM; 340,000 tested, 1.5% active;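 active = mean Tm shift, scaled 0 neutral to 100 positive control, at about 1.3% or above, every replicate too, limit read from the data; inconclusive = no clear call, values can overlap the other calls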
Target sequence (Q9HCT0 whole entry, looked up): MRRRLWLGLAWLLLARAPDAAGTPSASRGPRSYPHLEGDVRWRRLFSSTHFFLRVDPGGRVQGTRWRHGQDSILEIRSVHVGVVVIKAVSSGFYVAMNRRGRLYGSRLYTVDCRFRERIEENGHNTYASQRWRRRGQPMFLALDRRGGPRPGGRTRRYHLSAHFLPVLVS
SIRT5 inh = blocks human SIRT5 desuccinylation of peptide; Purified SirT5, succinyl-peptide AMC, trypsin-coupled fluorescence; inhibition, % at 15 µM; 330,000 tested, 1.1% active; AID 652115; in the data active = inhibition above about 15%; inconclusive = no clear call, values can overlap the other calls
Target sequence (Q9NXA8 whole entry, looked up): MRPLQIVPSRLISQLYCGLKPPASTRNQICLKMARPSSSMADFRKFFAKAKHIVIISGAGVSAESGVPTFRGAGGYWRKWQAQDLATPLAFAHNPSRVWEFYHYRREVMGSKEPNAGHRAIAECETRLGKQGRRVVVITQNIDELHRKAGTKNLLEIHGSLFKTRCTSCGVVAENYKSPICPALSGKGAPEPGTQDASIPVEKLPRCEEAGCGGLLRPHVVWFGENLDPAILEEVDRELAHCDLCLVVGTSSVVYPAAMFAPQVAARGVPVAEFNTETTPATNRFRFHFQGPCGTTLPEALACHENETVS
DENV2 CPE rescue = protects cells from dengue virus 2 cytopathic effect; 350,000 tested, 1.7% active; AID 651640; CPE inhibition, % at 9.99 µM; DENV2-infected cells, cytopathic effect rescue, plate reader; in the data active = CPE inhibition above about 20%, passing the limit was not always enough; inconclusive = no clear call, values can overlap the other calls; tested in BHK-21 cells;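 note: 0% = median of neutral control wells and 100% = median of positive control wells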
ARNT-TACC3 inh = disrupts binding between human ARNT and TACC3; AlphaScreen His-ARNT PAS-B/GST-TACC3 binding, luminescence; TACC3 fragment carries E629A point mutation; 390,000 tested, 0.66% active; inhibition, % at 9.99 µM; Q9Y6A5;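 active = mean inhibition of replicates at least 50% and at least half of replicates each reaching 50%; inconclusive = half or more replicates reach 50% but mean below 50%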;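 note: 0% = complete ARNT plus TACC3 wells and 100% = ARNT alone without TACC3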
Xi reactivation = X-chromosome reactivation activator; XiGFP mouse fibroblasts, % GFP-positive cells imaging, 3 d; cells co-treated with 5-aza-dC sensitizer; scaled so ellipticine positive control = 100%; activation, % at 7.58 µM; 360,000 tested, 0.055% active; AID 743238;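 active = mean normalized replicate activation at least 10% and every replicate at or above 10%; inconclusive = only one of the two criteria met; inactive = mean below 10% and not all replicates reach 10%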;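 note: 0% = median of on-plate neutral control wells and 100% = ellipticine 6 µM median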
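Material: SV40-immortalized XiGFP fibroblast cells, line 68-5-11 | Buffer or medium: DMEM containing 5-aza-dC | Dosing: One concentration, pinned | Times: 3 d treatment, 15 min room-temperature fixation | Controls: Ellipticine 6 µM positive control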
FN deposition inh = fibronectin deposition inhibition | AH1F fibroblasts, Alexa488-fibronectin deposition fluorescence, overnight | 350,000 tested, 0.086% active | inhibition, % at 12.6 µM | AID 743247;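 active = mean inhibition across replicates of 30% or more, regardless of how many single replicates reach that level; inconclusive = mean under 30% yet at least half of replicates reach 30%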;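 note: positive control wells lacked labelled fibronectin entirely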
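Material – AH1F fibroblast monolayer, labelled fibronectin deposition · Reagent – labelled fibronectin 24 nM · Timing – 1 h adhesion, overnight exposure · Measured by – fluorescence at 485 nm excitation, 525 nm emission · Read-out – inhibition of fibronectin deposition signal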
FGF22 binding-2 = binds human FGF22 shifting its melting temperature | 1,000 tested, 2% active | shares compounds with FGF22 binding-1 | AID 720646 | thermal shift activity, °C (ΔTm) at 38 µM | recombinant FGF22 thermal shift, SYPRO orange fluorescence;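 active = fitted rise in melting shift crosses a set limit at or below the top valid dose tested; inconclusive = flat fit at mid-level activity, or a poor quality fit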
TSA no protein = shows thermal shift signal without protein, FGF22 counter-screen. shares compounds with FGF22 binding-1. compound-only SYPRO orange thermal shift counter-screen, no protein. AC50, µM (doses to about 38 µM). 1,000 tested, 2% active;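 active = rising signal whose fitted curve reaches the 0.54 level within the top valid dose, showing a melting point, actives reach about 13 µM in these data; inactive = the rest, including activity in the opposite direction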; note: value is where the raw curve crosses a fixed level and not half-maximal
Numbers without * were called inactive; i = inactive; ? = inconclusive; . = not tested or not shown; [ ] = dose if it differs, or a comment.

SMILES	FGF22 binding-1	SIRT5 inh	DENV2 CPE rescue	ARNT-TACC3 inh	Xi reactivation	FN deposition inh	FGF22 binding-2	TSA no protein
Cc1onc(-c2ccccc2)c1C(=O)Nc1ncc([N+](=O)[O-])s1	1.9*	3	-2	-2	0	-12	.	i
C[C@@H]1CN([C@@H](C)CO)C(=O)c2cc(NC(=O)CCCN(C)C)ccc2O[C@@H](C)CCCCO[C@H]1CN(C)S(=O)(=O)c1cccs1	0	-8	1	-3	0	.	.	.
CCCCNC(=O)C1(C)CCCCN1C(=O)c1c(F)ccc(C)c1F (configuration not stated)	1.7*	1	11	.	1	2	0.19	i
O=C(C[C@H]1C[C@@H]2c3cc(NC(=O)C4CCOCC4)ccc3O[C@@H]2[C@H](CO)O1)NC1CCCC1	0	-2	-5	-2	0	-6	.	.
CO[C@H]1CN(C)C(=O)c2cc(NC(=O)CC(F)(F)F)ccc2OC[C@@H](C)N(C(C)=O)C[C@H]1C	23*	-2	19	.	0	0	0.12[42 µM]	i
O=C(NC1CCCc2c1cnn2-c1ccccc1F)c1ccccn1 (configuration not stated)	0	-1	-1	16	0	7	.	.
CC(C)(CNCc1ccccc1)NS(=O)(=O)c1ccc(Cl)cc1	2.1*	0	-11	-3	0	0	0.057	i
Cc1cccc(Cn2ncc(Cl)c(Cl)c2=O)c1	39*	-3	5	15	.	.	0.012	i
COCC(=O)N1C[C@@H](C)[C@H](OC)CN(C)C(=O)c2ccc(NC(=O)C3CCC3)cc2OC[C@H]1C	0	5	-4	-2	0	-4	.	.
C[C@H]1CN([C@@H](C)CO)C(=O)c2cc(-c3ccc(F)cc3)cnc2O[C@H]1CN(C)C(=O)c1ccccn1	0	13	-5	0	0	-1	.	.
Cc1cccc(S(=O)(=O)N2[C@@H]3CNC[C@H]2C3c2ccc(-c3ccccc3C)cc2)c1 (some centres not stated)	.	2	-2	.	0	-3	.	.
Cc1ccc(C)c(NC(=O)CSc2nnc(-c3ccco3)o2)c1	.	.	.	-4	.	.	.	.
CCCC(=O)Nc1ccc(C(=O)Nc2ccc([N+](=O)[O-])cc2OC)cc1	1.4*	6	10	0	0	-4	-0.17	i
CC(=O)N1[C@H](CO)[C@@H](c2ccccc2)C12CN(C(=O)c1ccccn1)C2	1.3*	-7	-5	.	0	.	0.13[42 µM]	i
COCC(=O)Nc1ccc2c(c1)OC[C@@H](C)N(C)C[C@H](C)[C@@H](OC)CN(C)C2=O	31*	-1	2	2	0	-10	0.094	i
Cc1cccc(NC(=O)Nc2ccc(S(N)(=O)=O)cc2)c1	1.7*	3	-5	.	0	1	0.096	11µM*
O=C(NCC[C@@H]1CC[C@H](NC(=O)c2cnccn2)[C@H](CO)O1)Nc1ccc(F)cc1	9.1*	12	-9	-9	0	-5	0.19[42 µM]	i
Fc1ccccc1Nc1n[nH]c(=S)s1	1.6*	2	5	20	0	.	-0.11	i
COC(=O)c1ccc(CN2CC(=O)N3[C@H](CO)[C@@H](c4ccc(-c5ccccc5F)cc4)[C@@H]3C2)cc1	.	0	8	.	0	.	.	.
CO[C@@H]1CN(C)C(=O)c2ccc(NC(=O)c3cnccn3)cc2OC[C@H](C)N(C(=O)C2CC2)C[C@H]1C	0	-1	-4	-6	0	.	.	.
C[C@@H]1CN([C@H](C)CO)C(=O)c2cc(NC(=O)Nc3cccc4ccccc34)ccc2O[C@H]1CN(C)Cc1ccc(-c2ccccc2)cc1	-1	13	-8	-1	0	.	.	.
COc1ccc2c3c(n(C)c2c1)[C@H](CO)NCC31CN(C(C)=O)C1	.	.	?	.	0	.	.	.
COc1ccc(NC(=O)N(C)C[C@@H]2Oc3ccc(NS(C)(=O)=O)cc3CC(=O)N([C@@H](C)CO)C[C@H]2C)cc1	16*	0	4	-12	0	-12	0.14[42 µM]	i
Cc1noc(C)c1NC(=O)Nc1ccc2c(c1)C(=O)N([C@@H](C)CO)C[C@@H](C)[C@@H](CN(C)C(=O)NC1CCCCC1)OCCCC[C@@H](C)O2	0	-2	11	-9	0	.	.	.
CC(C)(C)NC(=O)CN(C(=O)CNS(=O)(=O)c1ccccc1)c1ccc2c(c1)OCCO2	.	.	.	-5	.	0	.	.
SMILES	FGF22 binding-1	SIRT5 inh	DENV2 CPE rescue	ARNT-TACC3 inh	Xi reactivation	FN deposition inh	FGF22 binding-2	TSA no protein
O=[N+]([O-])c1ccc(Nc2cccc(F)c2)nc1	3.5*	3	-4	21	0	3	0.14	i
CCC(=O)N1[C@H](CO)[C@H](c2ccc(-c3ccccc3OC)cc2)[C@H]1CNC(C)=O	.	-4	-8	.	0	-6	.	.
COc1cccc(NC(=O)N[C@H]2CC[C@@H](CC(=O)NCc3ccncn3)O[C@@H]2CO)c1	0	-7	4	-8	1	9	.	.
COc1nc(-c2ccc(Cl)cc2)nnc1C	1.4*	0	-6	-1	0	1	-0.009	i
CCOC(=O)c1sc(N2C(=O)C(O)=C(C(=O)c3ccco3)C2c2ccc([N+](=O)[O-])cc2)nc1C (configuration not stated)	1.7*	8	-3	12	0	1	0.2	i
C[C@H]1CCCCO[C@H](CN(C)Cc2ccncc2)[C@@H](C)CN([C@@H](C)CO)C(=O)c2cc(NS(=O)(=O)c3ccc(F)cc3)ccc2O1	0	3	-2	1	0	5	.	.
O=C(C1CCOCC1)N1CC2(C1)[C@@H](c1ccccc1)[C@@H](CO)N2Cc1ccccc1F	1.5*	-6	9	.	0	-23	0.019	i
O=C(O)C1CSC(c2ccc3c(c2)OCO3)N1 (configuration not stated)	2.7*	7	-7	3	0	-8	0.11	i
O=C(C[C@H]1CC[C@H]2[C@@H](COC[C@H](O)CN2CC2CCOCC2)O1)N1CCOCC1	0	2	-3	-5	0	4	.	.
CC(=O)N1[C@@H](CO)[C@@H](c2ccccc2)C12CN(C(=O)c1ccccn1)C2	1.4*	-5	5	.	0	.	0.12[42 µM]	i
CCC(=O)N1CC2(C1)[C@H](c1ccc(-c3cccc(C)c3)cc1)[C@@H](CO)N2S(C)(=O)=O	4.5*	-1	7	.	0	3	-0.015	i
NC(=O)NC(=O)CN1C(=O)NC(c2ccccc2)(c2ccccc2)C1=O	0	-3	-2	8	0	-3	.	.
CCOC(=O)c1cnc(SSc2ncc(C(=O)OCC)c(N)n2)nc1N	0	.	-3	-7	0	0	.	.

Assay outcomes (PubChem BioAssay)
